Data on 2 compounds can be found in ChEMBL document CHEMBL1125497, “Synthesis and anticonvulsant activity of enaminones” (J Med Chem, 1992).

Series [1] can be described thus: Dose protecting 50% of the mice from tonic hind limb extension at the time of […] after ip administration. The format is functional. As to conditions: Mus musculus, Hindlimb. The method, boiled down: (§1)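 Phase II quantification in CF1 male mice (ca. 24–34 g), dosing ip or po in 0.5% methylcellulose suspension. ED50 is protection from tonic hind limb extension in MES. TD50 is rotorod neurotoxicity. Both were read at time of peak effect and derived by Litchfield–Wilcoxon with 95% confidence limits.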

Series [2] can be described thus: Dose showing neurotoxicity in 50% of the at the time of peak neurotoxic effect in CF1 MICE after ip administration. The format is functional. As to conditions: Mus musculus. Summed up: as §1
Series [3] is described as follows: (§2) Dose producing neurotoxic effects in 50% of the CF1 mice after intraperitoneal administration. In kind it is ADME. As to conditions: CF1, mouse, in vivo, ip. Summed up:
as §1

A short description of series [4]: Antiepileptic activity in male CF1 mice 4 hr after administration measured in maximum electroshock seizure(MES) test at a dose of 300 mg/kg. The format is functional, Mus musculus.
Series [5] can be described thus: Dose showing neurotoxicity in 50% of the at the time of peak neurotoxic effect in CF1 MICE after po administration. As to conditions: CF1, mouse, in vivo. In kind it is toxicity, organism-based. Summed up:
as §1

The nature of series [6]: Time of peak anticonvulsant effect in CF1 MICE after po administration. The format is functional, Mus musculus. Summed up: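 Male CF1 mice (ca. 24–34 g), compound in 0.5% methylcellulose suspension given ip or po; time (h) at which MES protection (against tonic hind limb extension) peaked was recorded and used for ED50 determination.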
The nature of series [7]: Antiepileptic activity in male CF1 mice 30 min after administration measured in neurological toxicity (Tox) test at a dose of 300 mg/kg (no. of animals treated /protected); activity value is 3/4. In kind it is functional, Mus musculus.
A short description of series [8]: Antiepileptic activity in male CF1 mice 0.5 hr after oral administration measured in maximum electroshock seizure(MES) test at a dose of 50 mg/kg (no. of animals treated /protected); activity value is 4/4. In kind it is functional, Mus musculus.
Series [9] in a line: Antiepileptic activity in male CF1 mice 1 hr after oral administration measured in neurological toxicity (Tox) test at a dose of 50 mg/kg (no. of animals treated /protected); activity value is 0/4. In kind it is functional, Mus musculus.
Series [10] in a line: Antiepileptic activity in male CF1 mice 2 hr after oral administration measured in maximum electroshock seizure(MES) test at a dose of 50 mg/kg (no. of animals treated /protected); activity value is 2/4. In kind it is functional, Mus musculus.
Series [11] is described as follows: Antiepileptic activity in male CF1 mice 2 hr after oral administration measured in neurological toxicity (Tox) test at a dose of 50 mg/kg (no. of animals treated /protected); activity value is 0/4. The format is functional, Mus musculus.
Series [12] can be described thus: Antiepileptic activity in male CF1 mice 4 hr after oral administration measured in maximum electroshock seizure(MES) test at a dose of 50 mg/kg (no. of animals treated /protected); activity value is 2/4. In kind it is functional, Mus musculus.
For series [13], the system named is Rattus norvegicus. Description: Average seizure score for the rat cornea 0.5 hr after peroral administration of 60 mg/kg of compound. As to conditions: route oral. The format is functional. Summed up: (§3)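 Sprague-Dawley rats (85–95 g initial) were kindled with 4 s, 8 mA corneal stimulations (butacaine anesthesia) to 10 consecutive stage 5 seizures. After a vehicle shock and a 2-day shock-free period, test drug was given ip or po and a single shock applied at time of peak effect. Seizures were scored on a modified Racine 0–5 scale. ED50 is the dose reducing severity by 50% (Litchfield–Wilcoxon).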

Series [14] is described as follows: Protective index was measured as TD50/MES ED50 in mice on ip administration. In kind it is ADME, organism-based. As to conditions: mouse, in vivo, read-out: PI. The method, boiled down: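 Male CF1 mice (ca. 24–34 g), compound given ip as 0.5% methylcellulose suspension. MES ED50 = dose protecting 50% from tonic hind limb extension; TD50 = median neurotoxic dose by rotorod; both at time of peak effect, with confidence limits by Litchfield and Wilcoxon. PI = TD50/MES ED50.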

In series [15] the test system is Rattus norvegicus. Briefly: Per oral dose (60 mg/Kg) reducing rat corneal kindling 0.5 hr after administration. In kind it is functional. Summed up:
as §3

The nature of series [16]: as §2. In kind it is functional. As to conditions: Mus musculus, ip; read-out: ED50 (the source's name). The method, boiled down: as §1
The nature of series [17]: Antiepileptic activity in male CF1 mice 30 min after administration measured in maximum electroshock seizure(MES) test at a dose of 100 mg/kg (no. of animals treated /protected); activity value is 3/3. The format is functional, Mus musculus.
Series [18] can be described thus: Antiepileptic activity in male CF1 mice 4 hr after administration measured in maximum electroshock seizure(MES) test at a dose of 300 mg/kg (no. of animals treated /protected); activity value is 1/1. The format is functional, Mus musculus.
Series [19] can be described thus: Antiepileptic activity in male CF1 mice 4 hr after administration measured in neurological toxicity (Tox) test at a dose of 100 mg/kg (no. of animals treated /protected); activity value is 0/4. The format is functional, Mus musculus.
A short description of series [20]: Antiepileptic activity in male CF1 mice 4 hr after administration measured in subcutaneous pentylenetetrazole (scMet) test at a dose of 100 mg/kg (no. of animals treated /protected); activity value is 0/1. The format is functional, Mus musculus.
A short description of series [21]: Antiepileptic activity in male CF1 mice 0.50 hours after oral administration measured in neurological toxicity (Tox) test at a dose of 6 mg/kg (no. of animals treated /protected); activity value is 0/4. The format is functional, Mus musculus.
Series [22] in a line: Antiepileptic activity in male CF1 mice 0.5 hr after oral administration measured in maximum electroshock seizure(MES) test at a dose of 10 mg/kg (no. of animals treated /protected); activity value is 4/4. In kind it is functional, Mus musculus.
Series [23] can be described thus: Antiepileptic activity in male CF1 mice 0.5 hr after oral administration measured in maximum electroshock seizure(MES) test at a dose of 6 mg/kg (no. of animals treated /protected); activity value is 3/4. The format is functional, Mus musculus.
Series [24] can be described thus: Antiepileptic activity in male CF1 mice 0.5 hr after oral administration measured in neurological toxicity (Tox) test at a dose of 10 mg/kg (no. of animals treated /protected); activity value is 0/4. In kind it is functional, Mus musculus.
Series [25] can be described thus: Antiepileptic activity in male CF1 mice 2.00 hours after oral administration measured in neurological toxicity (Tox) test at a dose of 6 mg/kg (no. of animals treated /protected); activity value is 0/4. In kind it is functional, Mus musculus.
The nature of series [26]: Antiepileptic activity in male CF1 mice 2 hr after oral administration measured in maximum electroshock seizure(MES) test at a dose of 10 mg/kg (no. of animals treated /protected); activity value is 4/4. The format is functional, Mus musculus.
The nature of series [27]: Antiepileptic activity in male CF1 mice 2 hr after oral administration measured in neurological toxicity (Tox) test at a dose of 10 mg/kg (no. of animals treated /protected); activity value is 0/4. In kind it is functional, Mus musculus.
A short description of series [28]: Antiepileptic activity in male CF1 mice 4 hr after oral administration measured in neurological toxicity (Tox) test at a dose of 10 mg/kg (no. of animals treated /protected); activity value is 0/4. In kind it is functional, Mus musculus.
Series [29] concerns Rattus norvegicus. Briefly: Average seizure score for the rat cornea 0.5 hr after peroral administration of 20 mg/kg of compound. In kind it is functional. As to conditions: route oral. Summed up: as §3
Series [30] has as its system Rattus norvegicus. Description: Per oral dose (40 mg/Kg) reducing rat corneal kindling 0.5 hr after administration. The format is functional. The method, boiled down: as §3
The subject of series [31] is Rattus norvegicus. Description: Per oral dose (20 mg/Kg) reducing rat corneal kindling 0.5 hr after administration. In kind it is functional. Summed up: as §3

Consider `COC(=O)C1C(=O)C=C(NCc2ccccc2)CC1C` (stereo unspecified), for which the ED50 is 42 mg/kg in series [1] and over 500 mg/kg in [2]. Moreover, the TD50 in series [3] and in series [5] was over 500 mg/kg throughout. The Activity amounted to 0.1 in series [4]; 3 in [7]; 4 in [8]; 0 in [9]; 2 in [10]; 0 in [11]. In series [12], the Activity stood at 2. The same compound had a TPE in [6] of 0.5 h. In the series with Rattus norvegicus [13], this compound yielded an Average seizure score of 3. The selectivity ratio in series [14] is over 11.9. Further, the Reduction in the series on Rattus norvegicus [15] is 40%.

On to `COC(=O)C1C(=O)C=C(Nc2ccc(Cl)cc2)CC1C` (stereo unspecified), for which, in series [16], the TD50 was 255 mg/kg. In addition, the Activity turned out to be 3 in series [17]; 1 in series [18]; 0 in series [19]; 0 in [20]; 0 in series [21]; 4 in [22]. For the same compound, the Activity in series [23] stood at 3; in series [24] it was 0; in series [25] it was 0; in series [26], 4; in series [27] it was 0; in series [28] it was 0. In the series with Rattus norvegicus [29], this compound displayed an Average seizure score of 3. Moreover, the values for the Reduction in the series on Rattus norvegicus [30] and in the series with Rattus norvegicus [31] were 49% and 40%, respectively.
